Casp6 inh = human caspase-6 inhibitors, primary screen, biochemical, VEID-R110 fluorescence, single point, set 2 | actives 0.53% (n = 350,000) | AID 686996, 2013 | inhibition, % at 12.5 µM | purified caspase-6, Z-VEID-R110 cleavage fluorescence | P55212;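 active = mean inhibition across replicates at least about 35%, with every replicate also reaching that limit, limit read from the data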
Target sequence (P55212 24-179 limits assumed): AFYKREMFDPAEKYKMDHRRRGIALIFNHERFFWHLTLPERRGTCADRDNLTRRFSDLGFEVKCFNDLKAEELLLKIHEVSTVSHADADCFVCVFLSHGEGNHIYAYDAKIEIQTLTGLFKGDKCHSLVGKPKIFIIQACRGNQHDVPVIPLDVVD
Target sequence (P55212 194-293 limits assumed): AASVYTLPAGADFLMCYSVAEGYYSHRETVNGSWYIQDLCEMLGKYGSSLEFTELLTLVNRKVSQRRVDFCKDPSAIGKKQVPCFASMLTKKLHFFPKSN
LEDGF integ inh = blockers of LEDGF/p75-dependent integrase strand transfer – biochemical, TR-FRET, high throughput, primary screen; TR-FRET IN-LEDGF/p75 DNA integration, Eu/Cy5; inhibition, % at 3.7 µM; actives 0.64% (n = 370,000); AID 743269, 2014;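 active = inhibition above the screen-wide mean plus 3 SD, cut at about 13% in these data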;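 also: signal is the Cy5 over europium emission ratio at 671 and 618 nm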
MBD2 DNA inh = inhibitors of MBD2 binding to methylated DNA, primary screen, biochemical, TR-FRET, DNA-binding domain, human; MBD2 binding to methylated oligonucleotide; inhibition, % at 4.4 µM; actives 0.31% (n = 370,000); AID 686964, 2013; in the data active = inhibition above about 13%
NSD2 HMT inh = NSD2 histone methyltransferase inhibitors, primary screen, biochemical, AlphaScreen, single concentration, set 2 | NSD2 peptide methylation, 120 min | inhibition, % at 12.5 µM | actives 0.54% (n = 310,000); in the data active = inhibition above about 50%
TDP2 inh = human TDP2 enzyme inhibitors, primary screen, biochemical, epi absorbance, recombinant enzyme | T5PNP hydrolysis, p-nitrophenol absorbance 415 nm | inhibition, % at 12.8 µM | Tyrosyl-DNA phosphodiesterase 2 (Homo sapiens), O95551 | AID 720702, 2013 | actives 0.34% (n = 370,000);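 active = inhibition above the mean of all tested compounds plus 3 SD, set per campaign, cut at about 25% in these data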
Target sequence (O95551 whole entry, looked up): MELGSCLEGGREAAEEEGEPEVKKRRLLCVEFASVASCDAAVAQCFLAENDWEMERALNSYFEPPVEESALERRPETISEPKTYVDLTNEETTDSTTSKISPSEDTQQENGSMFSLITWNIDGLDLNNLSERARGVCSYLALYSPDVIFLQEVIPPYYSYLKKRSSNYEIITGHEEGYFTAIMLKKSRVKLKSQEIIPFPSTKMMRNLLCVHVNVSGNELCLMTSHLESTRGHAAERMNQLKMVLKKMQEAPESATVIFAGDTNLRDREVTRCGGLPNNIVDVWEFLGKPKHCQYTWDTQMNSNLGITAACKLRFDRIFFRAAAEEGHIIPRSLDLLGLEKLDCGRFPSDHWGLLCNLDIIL
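test system = human TDP2 enzyme | input = TDP2 enzyme at 120 nM final | medium = 50 mM Tris-HCl pH 7.5 with Mg2+, KCl, DTT, BSA | also added = T5PNP substrate, 5 mM | times = 2 h at 37 °C | technique = epi absorbance | benchmarks = high control without enzyme, low control DMSO plus TDP2 | replication = each compound tested once, singlicate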
UHRF1 binding = UHRF1 methylated DNA binding inhibitors, primary screen, counter-screen for MBD2 inhibitor project, biochemical, TR-FRET, human UHRF1, single concentration. E3 ubiquitin-protein ligase UHRF1 (Homo sapiens), Q96T88. UHRF1 binding to methylated oligo. inhibition, % at 4.4 µM. actives 0.75% (n = 370,000). AID 687016, 2013; in the data active = inhibition above about 21%;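 also: UHRF1 SRA domain binding a hemimethylated CpG hairpin DNA probe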
TDP2 confirm = human TDP2 enzyme inhibitors, retest, confirmation, biochemical, epi absorbance, recombinant enzyme. shares compounds with TDP2 inh. absorbance read-out. inhibition, % at 12.8 µM. actives 22% (n = 1,100). AID 743263, 2014; in the data active = inhibition above about 25%
Numbers stand for hits; – = inactive; · = not tested or not shown. Hits are enriched below; roughly 1.8% of the tested compounds scored in any of these assays.

SMILES	Casp6 inh	LEDGF integ inh	MBD2 DNA inh	NSD2 HMT inh	TDP2 inh	UHRF1 binding	TDP2 confirm
COCN(C#N)c1nc(N(C)C)nc(N(C)C)n1	–	–	–	–	28.6	44.5	–
Cc1ccc(Nc2nc(=O)c3cc([N+](=O)[O-])ccc3s2)cc1	–	–	–	·	–	–	·
Cc1ccc(C)c(S(=O)(=O)NCc2ccc(C(=O)N3CCOCC3)cc2)c1	–	–	–	–	24.5	–	–
COc1ccc(C(=O)Nc2nc3c(s2)Cc2cc(OC)ccc2-3)cc1	·	–	–	–	31.8	–	37.6
Cc1cc(C)cc(OCC(=O)N/N=C/c2ccco2)c1	–	–	–	–	–	–	·
COCC(=O)N[C@@H]1CC[C@@H](CC(=O)NCc2ccccc2OC)O[C@@H]1CO	–	·	·	·	·	·	·
CC(C)NC(=O)Nc1ccc2c(c1)C(=O)N([C@@H](C)CO)C[C@@H](C)[C@H](CN(C)C)O2	–	·	·	·	·	·	·
O=C(Cc1ccccc1[N+](=O)[O-])NCC1(c2cccc3c2OCO3)OCCO1	–	–	–	–	27.1	–	–
CCOc1ccc2[nH]c3nc(SCC(=O)OC(C)C)nnc3c2c1	–	–	–	–	24.9	–	–
COc1ccc(Cc2nc3ccc(C(=O)N4CCCCC4CCO)cc3o2)cc1 (stereo not drawn)	–	–	–	–	24.8	–	–
CCC(=O)Nc1ccc2c(c1)C(=O)N(C)C[C@@H](OC)[C@H](C)CN(C(=O)c1ccccn1)[C@@H](C)CO2	–	·	·	·	·	·	·
CN(C)c1ccc(-c2nn3c(-c4ccc(Cl)cc4)nnc3s2)cc1	·	–	–	–	–	–	·
CO[C@H]1CN(C)C(=O)c2cc(NC(C)=O)ccc2OC[C@@H](C)N(CCc2ccccc2)C[C@H]1C	–	·	·	·	·	·	·
Cc1ccc(Cl)cc1NS(=O)(=O)c1cn(C)nc1C	–	–	–	–	25.0	–	–
COC(=O)/C=C1/SC(=NC(=O)c2ccc(Cl)cc2)NC1=O	–	–	–	·	24.9	–	–
Cc1cccc(NC(=O)CN(C)S(=O)(=O)c2cccc3cccnc23)c1C	–	–	–	–	–	–	·
C[C@@H]1CN([C@H](C)CO)C(=O)c2cc(NC(=O)c3ccncc3)ccc2O[C@@H](C)CCCCO[C@@H]1CN(C)C(=O)c1ccccc1	–	·	·	·	·	·	·
O=C(COc1ccccc1F)Nc1ccc2[nH]c(=O)[nH]c2c1	–	–	–	–	28.0	–	–
CCc1ccc(Nc2n[n+](-c3ccccc3)c(-c3ccc(C(=O)O)cc3)s2)cc1	–	–	–	·	–	–	·
Cc1ccc(F)cc1S(=O)(=O)N[C@@H]1CCN(C(=O)c2ccc(OC(C)C)cc2)C1	–	·	·	·	·	·	·
CC(=O)N(C)C[C@H]1Oc2cc(C#Cc3ccncc3)ccc2S(=O)(=O)N([C@H](C)CO)C[C@@H]1C	–	·	·	·	·	·	·
Nc1nc2c(s1)CCc1ccccc1-2	–	–	–	–	30.2	–	–
O=c1[nH]c2c(s1)C(c1ccco1)C1C3CCC(C3)C1S2 (stereo not drawn)	·	–	–	–	33.5	–	–
O=C(CNC(=O)c1ccc([N+](=O)[O-])cc1)N/N=C/c1c[nH]c2ccccc12	–	–	–	–	26.6	–	–
Cc1ccccc1-n1ncc2c1CC(C)(C)CC2NC(=O)CCn1cncn1 (stereo not drawn)	–	–	–	–	82.1	–	–
SMILES	Casp6 inh	LEDGF integ inh	MBD2 DNA inh	NSD2 HMT inh	TDP2 inh	UHRF1 binding	TDP2 confirm
Cc1ccc2nc(CSc3nc(C)ccc3C#N)[nH]c2c1	–	–	–	–	–	–	·
Cc1noc(C)c1S(=O)(=O)Nc1ccc2c(c1)C(=O)N([C@@H](C)CO)C[C@@H](C)[C@@H](CN(C)Cc1ccncc1)OCCCC[C@H](C)O2	–	·	·	·	·	·	·
Cc1cc(C)c(OCCOCCN2CCN(C)CC2)c(Cl)c1	–	–	–	–	28.9	–	–
O=C(CNC(=O)c1ccc(Cl)cc1Cl)OCC(=O)N1CCOCC1	·	·	·	–	·	·	·
O=C(O)/C=C/C(=O)Nc1ccc(O)cc1	–	14.3	–	–	34.3	–	30.8
CCCCN1CC(=O)N2Cc3[nH]c4ccccc4c3C[C@H]2C1=O	–	–	–	–	–	–	·
CN(CCCC(=O)Nc1ccc(OC(F)F)cc1)S(=O)(=O)c1ccc(F)cc1	–	–	–	–	27.9	–	–
COc1ccc(NC(=O)CCS(=O)(=O)c2ccc(OC)cc2)cc1	·	–	–	–	–	–	·
O=C(NC1CC2CCCC(C1)N2C(=O)Nc1cccc(F)c1)C1CC1 (stereo not drawn)	–	–	–	–	28.5	–	–
COc1cccc(NC(=O)N2CCCC2C(=O)NC23CC4CC(CC(C4)C2)C3)c1 (stereo not drawn)	–	–	–	–	32.9	–	–
C[C@@H]1CN([C@H](C)CO)C(=O)CCCn2cc(nn2)CO[C@H]1CN(C)Cc1ccccc1C(=O)O	–	·	·	·	·	·	·
CCN1CCN(C(C)C(=O)NC2CCCCC2)CC1 (stereo not drawn)	–	–	–	–	26.9	–	–
CCCn1nc([N+](=O)[O-])c(C(C#N)c2nc3ccccc3o2)c(Cl)c1=O (stereo not drawn)	·	–	–	–	–	–	·
O=c1oc2ccccc2c(NCc2ccccc2)c1[N+](=O)[O-]	–	–	–	–	–	–	·
CN1c2ccccc2C(C)(C)C12C=Nc1c(ccc3ccccc13)O2 (stereo not drawn)	·	–	–	–	33.3	–	–
COc1cc(C2Nc3ccccc3C(=O)N2c2ccccc2)ccc1O (stereo not drawn)	·	–	–	–	28.6	–	–
N#Cc1c(-c2ccccc2)cc(-c2ccc(O)cc2)nc1N	–	–	–	–	28.8	–	–
COc1ccc2nc(N3CCCCC3)c(/C=C3\SC(=S)NC3=O)cc2c1	–	–	–	·	–	–	·
C[C@H](CO)N1C[C@H](C)[C@H](CN(C)Cc2ccc(Oc3ccccc3)cc2)Oc2ccc(NC(=O)NC3CCCCC3)cc2CC1=O	–	·	·	·	·	·	·

Bioassay records (PubChem)
